This is an account of results in ChEMBL document CHEMBL1133118 (J Med Chem, 2000).

For assay [1], the target named is Adenosine receptors; A2b & A3 (Homo sapiens) (UniProt P29275+P0DMS8). In words: Ratio of binding affinity of human A2B receptor to that of human A3 receptor. Format: protein assay. An outline of the steps: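 Ki ratio, n=3-6, 6–8 concentrations. A2B in HEK-293 membranes (20 μg): 40 nM [3H]DPCPX, 50 mM Tris HCl, 10 mM MgCl2, 1 mM EDTA, 0.1 mM benzamidine pH 7.4, 2 IU/mL adenosine deaminase, 60 min at 25 °C, nonspecific with 100 μM NECA. A3 in CHO membranes (50 μg): 1 nM [3H]MRE3008-F20, 120 min at 4 °C.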

For assay [2], the target named is T1, Adenosine receptor A2b (Homo sapiens, UniProt P29275).
T1 sequence (P29275 whole entry): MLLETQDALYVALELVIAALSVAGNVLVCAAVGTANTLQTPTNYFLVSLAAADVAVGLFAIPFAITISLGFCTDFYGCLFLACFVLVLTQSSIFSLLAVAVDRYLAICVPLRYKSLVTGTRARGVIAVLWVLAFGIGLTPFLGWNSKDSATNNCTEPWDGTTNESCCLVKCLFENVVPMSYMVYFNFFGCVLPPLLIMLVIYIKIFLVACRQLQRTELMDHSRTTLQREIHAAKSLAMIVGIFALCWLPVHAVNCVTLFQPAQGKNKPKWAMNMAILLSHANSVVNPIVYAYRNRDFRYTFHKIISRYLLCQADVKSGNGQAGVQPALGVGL
Put plainly: Tested for inhibitory activity against Adenosine A2b receptor by displacement of [3H]DPCPX expressed in […]; value ranges from 61-80. Format: cell-based. A general note: Loss of bound radioactivity is the signal in a displacement assay; it reports binding, not function.

Assay [3] deals with T2, Adenosine receptor A2a (Homo sapiens, UniProt P29274). In words: Displacement of [3H]-SCH- 58261 from human adenosine A2A receptor expressed in CHO cells; range 218-283. Format: cell-based.
In assay [4] the target is T3, Adenosine receptor A3 (Homo sapiens, UniProt P0DMS8).
T3 sequence (P0DMS8 whole entry): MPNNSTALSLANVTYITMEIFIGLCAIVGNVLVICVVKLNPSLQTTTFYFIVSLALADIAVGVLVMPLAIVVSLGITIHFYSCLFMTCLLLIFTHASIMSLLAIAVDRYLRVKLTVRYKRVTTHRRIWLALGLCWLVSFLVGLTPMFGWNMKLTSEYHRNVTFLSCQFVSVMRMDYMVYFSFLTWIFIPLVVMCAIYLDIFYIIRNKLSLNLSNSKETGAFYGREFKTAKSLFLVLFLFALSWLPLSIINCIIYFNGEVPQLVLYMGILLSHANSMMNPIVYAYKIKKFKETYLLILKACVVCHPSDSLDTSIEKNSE
In words: biochemical.

For assay [5], the target named is T3, Adenosine receptor A3. In words: Inhibition of cAMP accumulation in CHO cells expressing human A3 adenosine receptor. Format: functional, cell-based. Background: Changes in cAMP serve as a functional read-out for many G protein-coupled receptors.
Assay [6] has as its target T4, Adenosine receptor A1 (Homo sapiens, UniProt P30542).
T4 sequence (P30542 whole entry): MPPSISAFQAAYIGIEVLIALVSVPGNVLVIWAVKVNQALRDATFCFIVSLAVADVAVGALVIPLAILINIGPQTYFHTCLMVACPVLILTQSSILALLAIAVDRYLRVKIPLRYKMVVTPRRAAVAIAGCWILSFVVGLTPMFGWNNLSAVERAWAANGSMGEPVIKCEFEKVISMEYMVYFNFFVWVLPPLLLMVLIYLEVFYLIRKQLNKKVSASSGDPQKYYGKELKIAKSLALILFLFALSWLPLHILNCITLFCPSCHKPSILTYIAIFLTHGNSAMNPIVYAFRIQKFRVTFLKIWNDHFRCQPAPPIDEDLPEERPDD
Put plainly: Displacement of [3H]DPCPX from human adenosine A1 receptor expressed in CHO cells; range 179-317. Format: cell-based.

The target in assay [7] is Adenosine receptors; A1 & A3 (Homo sapiens) (UniProt P30542+P0DMS8). Put plainly: Ratio of binding affinity of human A1 receptor to that of human A3 receptor. Format: protein assay. The method in brief: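 Ki ratio from displacement in CHO membranes, 6–8 concentrations, n=3-6, filtration counting. A1: 1 nM [3H]DPCPX, 50 μg protein, 120 min at 25 °C, nonspecific with 10 μM CHA. A3: 1 nM [3H]MRE3008-F20, 50 μg protein, Tris/10 mM MgCl2 pH 7.4, 120 min at 4 °C, nonspecific with 1 μM MRE3008-F20.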

Assay [8] deals with T5, Adenosine receptor A3 (Homo sapiens) (UniProt P0DMS8).
T5 sequence (whole entry): T3 sequence (P0DMS8 whole entry)
The settings on record: CHO, 1 uM.

Assay [9] concerns the target T5, Adenosine receptor A3 (Homo sapiens). In words: Percentage of blockade by 1 uM of the inhibition by 100 nM IB-MECA-inhibited cAMP accumulation in CHO cells expressing human adenosine A3 receptor. Format: functional, cell-based. The method in brief:
(§1)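 CHO cells stably expressing human A3 receptor; membranes in 50 mM Tris HCl, 10 mM MgCl2, 1 mM EDTA pH 7.4 with 5 μM GTP, 0.5 mM […] and 2.0 IU/mL adenosine deaminase. Preincubated 10 min at 37 °C, then IB-MECA (100 nM) and/or antagonist with 1 mM ATP and 10 μM forskolin for 10 min. Boiled 2 min. cAMP read by [3H]cAMP competition with adrenal binding protein.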

Assay [10] has as its target T1, Adenosine receptor A2b. Put plainly: Displacement of [3H]DPCPX from Adenosine A2b receptor expressed in […]; range 3.9-6.7. Format: cell-based.
Assay [11] deals with T2, Adenosine receptor A2a. In words: biochemical.
The target of assay [12] is T3, Adenosine receptor A3. In words: Displacement of [3H]MRE3008-F20 from human adenosine A3 receptor expressed in CHO cells; range 247-317. Format: cell-based.
Assay [13] has as its target T3, Adenosine receptor A3. In words: Inhibition of cAMP accumulation in CHO cells expressing human adenosine A3 receptor. Format: functional, cell-based.
Assay [14] concerns the target T4, Adenosine receptor A1. Put plainly: Displacement of [3H]-DPCPX from human adenosine A1 receptor expressed in CHO cells; range 6.9-9.7. Format: cell-based.
The target in assay [15] is T2, Adenosine receptor A2a. Put plainly: Displacement of [3H]-SCH- 58261 from human adenosine A2A receptor expressed in CHO cells; range 8.7-10.5. Format: cell-based.
Assay [16] concerns the target T1, Adenosine receptor A2b. In words: Displacement of [3H]DPCPX from Adenosine A2b receptor expressed in HEK-293 cells; range 23-40.
In assay [17] the target is T4, Adenosine receptor A1. Put plainly: Displacement of [3H]DPCPX from human adenosine A1 receptor expressed in CHO cells; range 329-375. Format: cell-based.
Assay [18] has as its target T3, Adenosine receptor A3. Put plainly: Displacement of [3H]MRE3008-F20 from human adenosine A3 receptor expressed in CHO cells; range 50-61. Format: cell-based.
Assay [19] concerns the target T5, Adenosine receptor A3 (Homo sapiens). In words: Percent reversal of 100 nM IB-MECA-inhibited cAMP accumulation in CHO cells expressing human adenosine A3 receptor at 1 uM; range 26-54. Format: functional, cell-based. An outline of the steps:
as §1

For assay [20], the target named is T1, Adenosine receptor A2b. Put plainly: Displacement of [3H]DPCPX from Adenosine A2b receptor expressed in […]; range 70-94. Format: cell-based.
For assay [21], the target named is T2, Adenosine receptor A2a. In words: Displacement of [3H]-SCH- 58261 from human adenosine A2A receptor expressed in CHO cells; range 85-140. Format: cell-based.
Assay [22] concerns the target T1, Adenosine receptor A2b. In words: Displacement of [3H]DPCPX from Adenosine A2b receptor expressed in […]; range 332-369. Format: cell-based.
For assay [23], the target named is T2, Adenosine receptor A2a. Put plainly: Displacement of [3H]-SCH- 58261 from human adenosine A2A receptor expressed in CHO cells; range 484-558. Format: cell-based. An outline of the steps:
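Membranes from CHO cells stably expressing human A2A receptor, grown in DMEM/F12 without nucleosides, resuspended in 50 mM Tris HCl, 10 mM MgCl2, pH 7.4; 50 μg protein/assay. Competition with [3H]SCH 58261 at 6–8 or more compound concentrations, 60 min at 25 °C; nonspecific binding with 50 μM NECA. Filtration on GF/B filters, scintillation counting; n=3-6.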

The target of assay [24] is T3, Adenosine receptor A3. Put plainly: Displacement of [3H]MRE3008-F20 from human adenosine A3 receptor expressed in CHO cells; range 0.08-0.27. Format: cell-based.
In assay [25] the target is T4, Adenosine receptor A1. In words: Displacement of [3H]DPCPX from human adenosine A1 receptor expressed in CHO cells; range 365-550. Format: cell-based.

T2 sequence (P29274 whole entry): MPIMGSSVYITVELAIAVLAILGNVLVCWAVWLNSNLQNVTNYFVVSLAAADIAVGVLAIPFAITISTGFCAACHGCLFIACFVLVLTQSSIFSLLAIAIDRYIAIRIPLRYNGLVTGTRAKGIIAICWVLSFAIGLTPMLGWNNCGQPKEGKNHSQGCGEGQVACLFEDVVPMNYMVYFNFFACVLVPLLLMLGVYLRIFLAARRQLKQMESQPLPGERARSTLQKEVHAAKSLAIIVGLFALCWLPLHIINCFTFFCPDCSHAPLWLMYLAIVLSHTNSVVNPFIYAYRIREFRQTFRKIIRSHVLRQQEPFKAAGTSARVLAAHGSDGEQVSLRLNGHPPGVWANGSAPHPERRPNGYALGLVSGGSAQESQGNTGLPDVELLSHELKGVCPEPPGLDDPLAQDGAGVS

For the compound `O=C(Nc1cccc(Cl)c1)Nc1nc2n[nH]cc2c2nc(-c3ccco3)nn12`, the Ratio in assay [1] came out at 140; in [7], 476. The Ki (usually the equilibrium dissociation constant of an inhibitor or competing ligand from its target) came out at 70 nM on Adenosine receptor A2b [2], 248 nM at Adenosine receptor A2a [3], 0.5 nM on Adenosine receptor A3 [4] and 238 nM at Adenosine receptor A1 [6]. The IC50 (as a rule, the point on the concentration scale where inhibition reaches its midpoint) against Adenosine receptor A3 [5] came out at 5.3 nM. Also, in assay [8], the inhibition – broadly, the percentage by which the read-out fell short of the control – was determined as 88%.

In the case of `Nc1nc2nn(CCc3ccccc3)cc2c2nc(-c3ccco3)nn12`, the results for the Ratio in [1] and in assay [7] were 0.0017 and 0.003, respectively. Besides, the inhibition in [9] amounted to 28%. Moreover, the Ki turned out to be 5.1 nM at Adenosine receptor A2b [10], 0.34 nM at Adenosine receptor A2a [11] and 280 nM at Adenosine receptor A3 [12].

Take `O=C(Nc1cccc(Cl)c1)Nc1nc2ccc(Cl)cc2c2nc(-c3ccco3)nn12`: the Ratio in assay [1] amounted to 157; in assay [7], 54. In [9], this compound had an inhibition of 95%. The same compound showed an IC50 at Adenosine receptor A3 [13] of 2.4 nM. The Ki at Adenosine receptor A1 [14] amounted to 8.1 nM; at Adenosine receptor A2a [15], 9.5 nM; at Adenosine receptor A2b [16], 30 nM.

With `CC(C)=CCn1cc2c(nc(NC(=O)Nc3cccc(Cl)c3)n3nc(-c4ccco4)nc23)n1`, the Ratio was 1.47 in [1] and 6.4 in assay [7]. Moreover, the Ki was found to be 352 nM at Adenosine receptor A1 [17], 55 nM on Adenosine receptor A3 [18], 81 nM at Adenosine receptor A2b [20] and 110 nM on Adenosine receptor A2a [21]. In addition, the inhibition in assay [19] was determined as 38%.

`COc1ccc(NC(=O)Nc2nc3n[nH]cc3c3nc(-c4ccco4)nn23)cc1`: the results for the Ratio in assay [1] and in assay [7] were 2500 and 3200, respectively. Moreover, the inhibition constant (Ki) at Adenosine receptor A2b [22] worked out at 350 nM; at Adenosine receptor A2a [23] it was 520 nM; at Adenosine receptor A3 [24], 0.14 nM; on Adenosine receptor A1 [25], 448 nM. The compound further showed an IC50 against Adenosine receptor A3 [5] of 1.8 nM. In assay [8], the inhibition came to 98%.
